Assay results taken from ChEMBL document CHEMBL1124291, “New actinomycin D analogues as superior chemotherapeutic agents against primary and advanced colon tumors and colon xenografts in nude mice” (J Med Chem, 1988).

What was measured:
Rattus norvegicus [1] = organism: Rattus norvegicus; assay: DNA-cleaving ability expressed as % of closed circular pBR322 DNA cleaved at 100 uM conc 100 uM; format: functional
Summary of the method: (§1)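 pBR322 DNA (200 μM nucleotides) in 10 mM Tris·HCl pH 7.8 and 50 mM NaCl, with 4 mM Na₂S₂O₄ and 100 μM FeCl₂. Incubated with drug for 1 h at 20 °C, kept air-saturated. Supercoiled and open-circular forms were separated by agarose gel electrophoresis, stained with ethidium bromide and quantitated by densitometry. % cleaved was calculated from the open- and closed-circular amounts.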

[2] = DNA-cleaving ability expressed as % of closed circular pBR322 DNA cleaved at 10 uM conc 10 uM
MC-38 [3] = assay: Number of toxic deaths/number of mice in a group of non tumored mice treated in parallel with the tumor-bearing mice and observed for 100 days at a dose of 0.30 mg/ kg; value given as 0/9; format: functional, Mus musculus
Summary of the method: (§2)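 Non-tumored CDF1 mice were treated in parallel with colon 38 tumor-bearing mice: iv injections on days 1, 5 and 9, groups of nine. Deaths were counted over 100 days of observation and reported as toxic deaths / mice in group.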

P388 (Mus musculus) [4] = assay: Percent of the unidentified metabolites isolated from incubation mixture containing tumor cell homogenate(T)
B16 [5] = assay: In vivo antitumor activity against B16 melanoma cells at a optimal dose measured as %ILS (%increase life span); format: functional, Mus musculus
Summary of the method: (§3)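 BDF1 mice in groups of nine were implanted ip on day 0 with 0.2 mL of 1:5 (w/v) B16 melanoma brei; drugs were given ip. Survival is reported as median survival time in days with range, and as %ILS, with survivors counted on day 65 out of total injected.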

HT-29 [6] = assay: 50% inhibition of incorporationf precursor [3H]thymidine into DNA HT-29 cell lines; format: functional, cell-based; settings: Homo sapiens, HT-29, 2 h
Summary of the method: (§4)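 HT-29 colon carcinoma monolayers, 10^4 cells per well, five wells per concentration. Drug exposure lasted 2 h, with [³H]thymidine and [2-¹⁴C]uridine (0.5 μCi each) added for the last hour. Cells were washed, trypsinized, counted and precipitated onto glass-fiber filters with 10% TCA. Acid-precipitable radioactivity was measured. IC50 is the concentration inhibiting 50% of incorporation; data are averages of replicate experiments.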

P388 [7] = assay: Antitumor activity in P388/ADR (adriamycin resistant), in male BDF1 mice measured as optimal dose
Rattus norvegicus [8] = organism: Rattus norvegicus; assay: Stimulation of NADPH oxidation in the presence of rat liver microsomes; format: functional
Summary of the method: (§5)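 Drug-stimulated superoxide generation with rat liver microsomal enzymes and NADPH as cofactor. NADPH oxidation was read at 340 nm. Adrenochrome formed from epinephrine was read at 480 nm, with or without superoxide dismutase. % stimulation = [(drug-stimulated rate − basal rate)/basal rate] × 100. Values are mean ± standard error of triplicate analyses.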

P388 [9] = assay: 50% inhibition of incorporation precursor [14C]uridine into RNA P388 cell lines; format: functional, cell-based; settings: Mus musculus
P388 [10] = assay: Antitumor activity in P388/S(AMD sensitive) in male BDF1 mice measured as optimal dose at dose 0.3-1.8 mg/kg
MC-38 [11] = assay: Number of toxic deaths/number of mice in a group of non tumored mice treated in parallel with the tumor-bearing mice and observed for 100 days at a dose of 0.60 mg/ kg; value given as 0/9; format: functional, Mus musculus; summary of the method: as §2
Rattus norvegicus [12] = organism: Rattus norvegicus; assay: Percent of the uncoverted isolated from incubation mixture containing trat microsomes,; format: functional
Summary of the method: (§6)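 Tritiated analogues were incubated with two systems. (T) sonicated P388 cell homogenates, 37 °C for 16 h. (M) liver microsomes from phenobarbital-induced rats, 6 h with an NADPH-generating system (glucose-6-phosphate dehydrogenase plus glucose 6-phosphate). Metabolites and water-soluble conjugates were isolated, separated by HPLC and expressed as percentages.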

Rattus norvegicus [13] = organism: Rattus norvegicus; assay: The formation of adrenochrome from epinephrine in the presence of SOD(super oxide dismutase); + denotes ' Inhibited'; format: functional; summary of the method: as §5
MC-38 [14] = assay: Activity against advanced carcinoma C38 tumor in CDF1 Mice at dose 0.30 mg/kg measured as % inhibition of tumor; format: functional; settings: Mus musculus
Rattus norvegicus [15] = organism: Rattus norvegicus; assay: Percent of the tissue bound conjugates isolated from incubation mixture containing rat microsomes; format: functional; summary of the method: as §6
P388 [16] = assay: 50% inhibition of incorporation of precursor [3H]thymidine into DNA P388 cell lines; format: functional, cell-based; settings: Mus musculus, P388, 2 h
HT-29 [17] = assay: 50% inhibition of incorporationf precursor [3H]thymidine into RNA HT-29 cell lines; format: functional, cell-based; settings: Homo sapiens, HT-29, 2 h; in the assay text read “[14C]uridine” for “[3H]thymidine”; summary of the method: as §4
Rattus norvegicus [18] = organism: Rattus norvegicus; assay: Percent of the unidentified metabolites isolated from incubation mixture containing rat micro somes; format: functional; summary of the method: as §6
Rattus norvegicus [19] = organism: Rattus norvegicus; assay: Percent of the protein conjugates isolated from incubation mixture containing rat micro somes; format: functional; summary of the method: as §6
Rattus norvegicus [20] = organism: Rattus norvegicus; assay: Percent of the SAD glucuronide and/or sulfate isolated from incubation mixture containing tumor cell homogenate(T) after 8.0, 10.5 min.; format: functional; summary of the method: as §6
P388 (Mus musculus) [21] = assay: Percent of the tissue bound conjugates isolated from incubation mixture containing tumor cell homogenate(T)
B16 [22] = assay: In vivo antitumor activity against B16 melanoma cells at dose 300 ug/Kg /inj measured as Mean survival time (MST); format: functional, Mus musculus; summary of the method: as §3
Rattus norvegicus [23] = organism: Rattus norvegicus; assay: Percent of the protein conjugates isolated from incubation mixture containing tumor cell homogenate(T); format: functional; summary of the method: as §6
MC-38 [24] = assay: Number of toxic deaths/number of mice in a group of non tumored mice treated in parallel with the tumor-bearing mice and observed for 100 days at a dose of 1.20 mg/ Kg; value given as 4/9; format: toxicity; settings: mouse, in vivo, 1.2 mg/kg, 2400 h; summary of the method: as §2
MC-38 [25] = assay: Mean survival time of treated / untreated group x100. (number of over 100-day survivors/number of total mice in the group) at a dose 1.20 mg/kg; format: functional, Mus musculus; settings: dose 1.2 mg/kg
Summary of the method: (§7)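 CDF1 mice were implanted sc on day 0 with colon 38 adenocarcinoma fragments (70 mg) and given iv drug on days 1, 5 and 9. %T/C = median survival of treated / untreated × 100. Number of mice surviving over 100 days / group total is given in parentheses.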

Rattus norvegicus [26] = organism: Rattus norvegicus; assay: DNA-cleaving ability expressed as % of closed circular pBR322 DNA cleaved […] conc 50 uM; format: functional; summary of the method: as §1
Rattus norvegicus [27] = organism: Rattus norvegicus; assay: The formation of adrenochrome from epinephrine in the absence of SOD(super oxide dismutase); format: functional; summary of the method: as §5
pBR322 plasmid DNA = assay: DNA-cleaving ability expressed as % of closed circular pBR322 DNA cleaved […]
P388 (Mus musculus) [28] = assay: Percent of the uncoverted isolated from incubation mixture containing tumor cell homogenate(T)
MC-38 [29] = assay: Activity against advanced carcinoma C38 tumor in CDF1 Mice at dose 0.60 mg/kg measured as % inhibition of tumor; format: functional; settings: Mus musculus
MC-38 [30] = assay: Mean survival time of treated / untreated group x100. (number of over 100-day survivors/number of total mice in the group) at a dose 0.30 mg/kg; format: functional, Mus musculus; settings: dose 0.3 mg/kg; summary of the method: as §7
MC-38 [31] = assay: Mean survival time of treated / untreated group x100. (number of over 100-day survivors/number of total mice in the group) at a dose 0.60 mg/kg; format: functional, Mus musculus; settings: dose 0.6 mg/kg; summary of the method: as §7
MC-38 [32] = assay: Activity against advanced carcinoma C38 tumor in CDF1 mice at dose 1.20 mg/kg measured as % inhibition of tumor; format: functional; settings: Mus musculus

With `Cc1c2oc3c(C)c(O)c(N)c(C(=O)N[C@@H]4C(=O)N[C@H](C(C)C)C(=O)N5CCC[C@H]5C(=O)N(C)CC(=O)N(C)[C@@H](C(C)C)C(=O)O[C@@H]4C)c3nc-2c(C(=O)N[C@@H]2C(=O)N[C@H](C(C)C)C(=O)N3CCC[C@H]3C(=O)N(C)CC(=O)N(C)[C@@H](C(C)C)C(=O)O[C@@H]2C)c(N)c1=O` the Activity (Rattus norvegicus [1]) was 65%, the Activity [2] was 35% and the Toxic deaths (MC-38 [3]) was 0. It also gave an Activity (P388 (Mus musculus) [4]) of 10%, an ILS (B16 [5]) of 96% and an IC50 (HT-29 [6]) of 0.07 µM. For the same compound, the optimal dose (P388 [7]) was 1.2 mg/kg, the NADPH oxidation (nM min-1 (mg of protein)-1) (Rattus norvegicus [8]) was 64.3 and the IC50 (P388 [9]) was 0.015 µM. For the same compound, the optimal dose (P388 [10]) was 0.6 mg/kg, the Toxic deaths (MC-38 [11]) was 0 and the Activity (Rattus norvegicus [12]) was 50%. For the same compound, the Adrenochrome formation (Rattus norvegicus [13]) was “Inhibited”, the inhibition in vivo at 0.3 mg/kg (MC-38 [14]) was 95% and the Activity (Rattus norvegicus [15]) was 15%. The IC50 (P388 [16]) was 0.012 µM, the IC50 (HT-29 [17]) was 0.055 µM and the Activity (Rattus norvegicus [18]) was 15%. For the same compound, the Activity (Rattus norvegicus [19]) was 20%, the Activity (Rattus norvegicus [20]) was 47% and the Activity (P388 (Mus musculus) [21]) was 7.5%. It also gave an MST (B16 [22]) of 57, an Activity (Rattus norvegicus [23]) of 5.5% and a Toxic deaths (MC-38 [24]) of 4. For the same compound, the T/C (MC-38 [25]) was 211%, the Activity (Rattus norvegicus [26]) was 50% and the Adrenochrome formation (Rattus norvegicus [27]) was 19.3 nM min-1 (mg of protein)-1. It also gave an Activity (pBR322 plasmid DNA) of 50%, an Activity (P388 (Mus musculus) [28]) of 30% and an inhibition in vivo at 0.6 mg/kg (MC-38 [29]) of 97%. For the same compound, the T/C (MC-38 [30]) was 278%, the T/C (MC-38 [31]) was 278% and the inhibition in vivo at 1.2 mg/kg (MC-38 [32]) was 99%.
In the case of BLEOMYCIN, the Activity (Rattus norvegicus [1]) is reported as > 85% and the Activity (Rattus norvegicus [26]) is reported as 75%.
